Data set [1] can be described thus: Ratio of unbound brain concentration to unbound plasma concentration in po dosed beagle dog. The note with it: brain and plasma, read-out: K(p,uu,brain). Type of data set: ADME, organism-based, Canis lupus familiaris. The gist of the method: (§1)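 Compound given sc to mice, iv and/or sc to rats, po to dogs and sc to monkeys; sc doses as a solution in 20% SBE-BCD + 2 molar equiv 1N HCl. Plasma, whole brain and CSF taken at matched times from 2 min to 24 h and quantified by LC-MS/MS. Fraction unbound in plasma and brain homogenate (diluted 4-fold, dilution factor 5 applied) by 6 h equilibrium dialysis against phosphate buffer at 37°C.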

A short description of data set [2]: Terminal half life in beagle dog at 5 mg/kg, po administered via gavage by LC-MS/MS analysis. Format: ADME, organism-based, Canis lupus familiaris. To be noted: in vivo, read-out: beta t1/2 (converted).
Data set [3] has as its target T1, Cytochrome P450 1A2 (Homo sapiens, UniProt P05177).
T1 sequence (P05177 whole entry): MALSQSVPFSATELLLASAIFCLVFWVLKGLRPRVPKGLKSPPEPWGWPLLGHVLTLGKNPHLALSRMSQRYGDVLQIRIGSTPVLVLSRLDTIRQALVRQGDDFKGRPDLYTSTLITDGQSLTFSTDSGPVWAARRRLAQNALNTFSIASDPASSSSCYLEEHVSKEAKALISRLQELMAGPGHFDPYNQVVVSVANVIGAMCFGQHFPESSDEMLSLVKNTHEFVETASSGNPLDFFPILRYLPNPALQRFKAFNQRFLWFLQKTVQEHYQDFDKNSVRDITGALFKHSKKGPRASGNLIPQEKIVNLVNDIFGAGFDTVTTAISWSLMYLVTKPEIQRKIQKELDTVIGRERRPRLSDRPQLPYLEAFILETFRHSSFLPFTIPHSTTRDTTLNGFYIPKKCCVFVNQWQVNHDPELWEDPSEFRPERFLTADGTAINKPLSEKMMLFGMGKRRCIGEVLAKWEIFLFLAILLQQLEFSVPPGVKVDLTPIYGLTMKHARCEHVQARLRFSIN
The experiment in a line: Inhibition of recombinant human CYP1A2. Format: ADME. The note with it: recombinant enzyme.

The subject of data set [4] is Rattus norvegicus. The experiment in a line: Reversal of MK-801-induced disruption of low frequency cortical delta oscillation in Sprague-Dawley rat brain at 0.1 mg/kg, iv up to 55 mins by electrophysiology method. Type of data set: functional, organism-based.
The species named for data set [5] is Rattus norvegicus. The experiment in a line: Cardiotoxicity in rat up to 1 month by microscopic method. Format: toxicity.
Data set [6] is filed under the species Mus musculus. The data set is described as follows: Increase in cGMP level in CD-1 mouse brain striatum assessed per nM of unbound brain concentration by immunoassay. Type of data set: functional. The gist of the method:
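CD-1 mice given compound; brains fixed by focused microwave irradiation, and cortex, striatum and hippocampus dissected and homogenized in 0.5 N HCl, then centrifuged. cGMP in the supernatant measured by enzyme immunoassay. Unbound brain concentration taken from satellite animals. Dose-response and time-course data combined, and a linear Cbu–cGMP model fitted. The Cbu E50 is the projected Cbu giving a 50% rise in cGMP. Statistics by one-way ANOVA with Fisher's PLSD, p<0.05.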

For data set [7], the target named is T2, Aldehyde oxidase (Homo sapiens, UniProt Q06278).
T2 sequence (Q06278 whole entry): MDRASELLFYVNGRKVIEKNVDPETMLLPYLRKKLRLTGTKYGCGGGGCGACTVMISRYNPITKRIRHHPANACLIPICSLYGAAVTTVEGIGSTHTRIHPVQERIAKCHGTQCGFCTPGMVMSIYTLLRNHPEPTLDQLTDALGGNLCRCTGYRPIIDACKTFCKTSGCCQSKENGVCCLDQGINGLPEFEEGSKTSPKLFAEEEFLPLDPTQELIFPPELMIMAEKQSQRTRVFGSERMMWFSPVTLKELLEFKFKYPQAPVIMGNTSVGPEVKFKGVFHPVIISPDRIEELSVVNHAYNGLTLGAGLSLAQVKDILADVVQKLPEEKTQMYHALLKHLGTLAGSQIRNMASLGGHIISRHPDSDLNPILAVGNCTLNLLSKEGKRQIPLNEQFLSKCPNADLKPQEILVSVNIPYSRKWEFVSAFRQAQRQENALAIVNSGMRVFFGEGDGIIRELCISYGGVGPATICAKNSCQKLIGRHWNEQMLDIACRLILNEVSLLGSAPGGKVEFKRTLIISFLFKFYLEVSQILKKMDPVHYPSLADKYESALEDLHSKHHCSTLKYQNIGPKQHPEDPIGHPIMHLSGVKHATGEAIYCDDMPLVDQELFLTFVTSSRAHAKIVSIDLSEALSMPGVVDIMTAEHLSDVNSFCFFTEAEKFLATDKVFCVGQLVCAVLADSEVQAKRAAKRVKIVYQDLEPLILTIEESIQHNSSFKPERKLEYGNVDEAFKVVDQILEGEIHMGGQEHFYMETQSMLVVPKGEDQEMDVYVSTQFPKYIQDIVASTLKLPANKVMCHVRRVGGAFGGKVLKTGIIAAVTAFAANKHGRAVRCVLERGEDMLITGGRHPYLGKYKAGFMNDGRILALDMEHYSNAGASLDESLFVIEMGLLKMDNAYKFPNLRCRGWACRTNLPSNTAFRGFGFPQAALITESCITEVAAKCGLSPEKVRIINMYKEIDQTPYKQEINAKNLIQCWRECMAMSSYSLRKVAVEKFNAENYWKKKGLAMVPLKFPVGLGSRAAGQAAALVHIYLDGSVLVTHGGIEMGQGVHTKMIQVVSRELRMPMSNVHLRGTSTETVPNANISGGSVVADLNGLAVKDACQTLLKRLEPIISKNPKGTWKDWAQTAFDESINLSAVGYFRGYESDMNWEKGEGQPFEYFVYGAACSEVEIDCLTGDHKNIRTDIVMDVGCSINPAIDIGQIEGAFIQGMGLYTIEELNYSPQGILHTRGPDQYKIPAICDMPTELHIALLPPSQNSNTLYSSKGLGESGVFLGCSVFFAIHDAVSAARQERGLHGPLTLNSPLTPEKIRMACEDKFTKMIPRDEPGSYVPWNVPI
The experiment in a line: Drug metabolism assessed as aldehyde oxidase (unknown origin)-mediated metabolite formation. Type of data set: ADME.

The nature of data set [8]: Drug metabolism in rat hepatocytes assessed as 3-(7-methyl-5-(1-methyl-5-(5-(trifluoromethyl)pyridin-2-yl)-1H-pyrazol-4-yl)imidazo[1,5-f][1,2,4]triazin-4-ylamino)propanoic acid formation at 1 to 50 uM after 1 hr by LC-MS/MS analysis. Type of data set: ADME, cell-based, Hepatocyte. In outline: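 Rat, dog or human liver microsomes or hepatocytes (P450 0.35–0.5 µM final) incubated with compound at 1, 10 or 50 µM in 100 mM phosphate buffer with 1 mM NADP regenerating system, 37°C for 1 h; quenched with 4 volumes acetonitrile, centrifuged, supernatant evaporated, reconstituted in 5% aqueous acetonitrile and analysed by reversed-phase LC.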

Data set [9] concerns Plasma. The data set is described as follows: Drug uptake in rat plasma at 5 to 250 mg/kg/day, po up to 15 days by microscopic method. To be noted: in vivo, 360 h. Type of data set: ADME, organism-based. In outline:
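Exploratory rat toxicity study, oral dosing at 5, 50 and 250 mg/kg/day for up to 15 days, with microscopic examination of heart and vasculature and measurement of plasma and brain exposure.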

Data set [10] is described as follows: Ratio of unbound brain concentration to unbound plasma concentration in iv or sc dosed Wistar Han rat. Format: ADME, organism-based. To be noted: brain and plasma, read-out: K(p,uu,brain). In outline: as §1

The values that follow come from ChEMBL document CHEMBL4024790 (J Med Chem, 2018).

The source made the active and inactive calls. The calls are words filed in the database; no cut-off is given here.

With `Cc1nc(-c2cnn(C)c2-c2ccc(C(F)(F)F)cn2)c2c(N3CCC3)ncnn12` [PF-05180999], the Kp uu stood at 0.58 in data set [1] and 0.71 in data set [10]. In data set [2], the half-life was 4.1 h. For the same compound, the “inhibition (INH)” value in data set [3] is on record as “Not Active”. Moreover, the result in data set [4] was Active. The Activity result in [5] is “Non-Toxic”; in [6], 0.51%. Moreover, the Drug metabolism entry is “Metabolite_Notdetected” in data set [7] and “Metabolite_Detected” in data set [8]. Besides, the Drug uptake entry in data set [9] was “Active”.
